Laboratory results as given in ChEMBL document CHEMBL3997766, “Synthesis and pre-clinical studies of new amino-acid ester thiazolide prodrugs” (Eur J Med Chem, 2017).

Legend:
Plasma [1] = experiment: Elimination half life in Sprague-Dawley rat assessed as tizoxanide-glucuronide level in plasma at 10 to 75 mg/kg administered via oral gavage qd for 28 consecutive days; assay type: ADME, organism-based; conditions: in vivo
Summary of the method: (§1)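 In a sub-acute study, Sprague-Dawley rats were dosed once daily for 28 consecutive days at 10, 30 or 75 mg/kg, given as a yellow suspension. There were four groups of up to 30 rats each (15M/15F) to assess systemic exposure.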

Plasma [2] = experiment: Drug level in Sprague-Dawley rat plasma treated with RM-5061 at 10 to 75 mg/kg administered via oral gavage qd for 28 consecutive days; assay type: ADME, organism-based; conditions: in vivo; summary of the method: as §1
Canis familiaris = experiment: Drug level in Beagle dog plasma treated with RM-5061 up to 25 mg/kg administered orally as gelatin capsule once daily for 28 days measured on day 1 and 29; assay type: ADME, organism-based, Canis lupus familiaris; conditions: in vivo, po, 672 h
Summary of the method: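 Beagle dogs received the drug orally in a single gelatin capsule at 5, 15 or 25 mg/kg once daily for 28 consecutive days in a sub-acute toxicity study assessing systemic exposure.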

Plasma [3] = experiment: Elimination half life in Sprague-Dawley rat assessed as tizoxanide level in plasma at 10 to 75 mg/kg administered via oral gavage qd for 28 consecutive days; assay type: ADME, organism-based; conditions: in vivo; summary of the method: as §1
Rattus norvegicus [4] = experiment: Drug level in Sprague-Dawley rat treated with Nitazoxanide at 6 mg/kg, iv measured at 0.7 to 2.1 hrs post dose; assay type: ADME, organism-based; conditions: in vivo
Rattus norvegicus [5] = experiment: Cmax in Sprague-Dawley rat assessed as RM-4848-glucuronide level in plasma at 30 mg/kg, po administered as single dose; assay type: ADME, organism-based; set-up: dose 30 mg/kg, route oral; conditions: in vivo
Summary of the method: (§2)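 Rats in groups of three received one compound as a single oral dose (30 mg/kg) or a single intravenous injection (6 mg/kg), with four compounds studied separately. Serial blood samples were drawn at 5, 10, 15 and 30 min and at 1, 2, 4, 8, 23 and 24 h post-dose. Plasma parent drug and metabolites were quantified and PK parameters were derived.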

Rattus norvegicus [6] = experiment: Cmax in Sprague-Dawley rat assessed as RM-4848-glucuronide level at 6 mg/kg, iv administered as single dose; assay type: ADME, organism-based; set-up: dose 6 mg/kg, route intravenous; conditions: in vivo; summary of the method: as §2
Rattus norvegicus [7] = experiment: Elimination half life in Sprague-Dawley rat assessed as RM-4848-glucuronide level at 30 mg/kg, po administered as single dose; assay type: ADME, organism-based; conditions: in vivo; summary of the method: as §2
Plasma [8] = experiment: Drug metabolism in Sprague-Dawley rat assessed as RM-4848 formation in plasma at 30 mg/kg, po measured at 0.25 to 0.5 post dose; assay type: ADME, organism-based; conditions: in vivo; summary of the method: as §2
Rattus norvegicus [9] = experiment: AUC (0 to t) in Sprague-Dawley rat assessed as RM-4848 level in plasma at 6 mg/kg, iv administered as single dose; assay type: ADME, organism-based; conditions: in vivo; summary of the method: as §2
Rattus norvegicus [10] = experiment: Elimination half life in Sprague-Dawley rat assessed as RM-4848 level in plasma at 30 mg/kg, po administered as single dose; assay type: ADME, organism-based; conditions: in vivo; summary of the method: as §2
Rattus norvegicus [11] = experiment: Elimination half life in Sprague-Dawley rat assessed as RM-4848-glucuronide level at 6.4 mg/kg, iv; assay type: ADME, organism-based; conditions: in vivo
Plasma [12] = experiment: Drug metabolism in Sprague-Dawley rat assessed as RM-4848 formation in plasma at 6.4 mg/kg, iv measured at 1 to 4 hrs post dose; assay type: ADME, organism-based; conditions: in vivo
Rattus norvegicus [13] = experiment: AUC (0 to t) in Sprague-Dawley rat assessed as RM-4848-glucuronide level in plasma at 30 mg/kg, po administered as single dose; assay type: ADME, organism-based; conditions: in vivo; summary of the method: as §2
Rattus norvegicus [14] = experiment: Oral bioavailability in Sprague-Dawley rat assessed as RM-4848 level in plasma at 30 mg/kg administered as single dose; assay type: ADME, organism-based; conditions: in vivo
Summary of the method: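 Groups of three rats received a single oral dose (30 mg/kg) or intravenous dose (6 mg/kg), with serial blood sampling from 5 min to 24 h. Absolute bioavailability came from the AUC after oral versus intravenous dosing, with the AUC corrected for dose to 30 mg/kg.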

Rattus norvegicus [15] = experiment: Elimination half life in Sprague-Dawley rat assessed as RM-4848 level in plasma at 6.4 mg/kg, iv; assay type: ADME, organism-based; conditions: in vivo
Rattus norvegicus [16] = experiment: AUC (0 to t) in Sprague-Dawley rat assessed as RM-4848-glucuronide level at 6 mg/kg, iv administered as single dose; assay type: ADME, organism-based; conditions: in vivo; summary of the method: as §2
Plasma [17] = experiment: Drug metabolism in Sprague-Dawley rat assessed as RM-4848-glucuronide formation in plasma at 6 mg/kg, iv administered as single dose; assay type: ADME, organism-based; conditions: in vivo; summary of the method: as §2
Rattus norvegicus [18] = experiment: Cmax in Sprague-Dawley rat assessed as RM-4848 level in plasma at 30 mg/kg, po administered as single dose; assay type: ADME, organism-based; set-up: dose 30 mg/kg, route oral; conditions: in vivo; summary of the method: as §2
Rattus norvegicus [19] = experiment: AUC (0 to t) in Sprague-Dawley rat assessed as RM-4848 level in plasma at 30 mg/kg, po administered as single dose; assay type: ADME, organism-based; conditions: in vivo; summary of the method: as §2
Rattus norvegicus [20] = experiment: Tmax in Sprague-Dawley rat assessed as RM-4848-glucuronide level in plasma at 30 mg/kg, po administered as single dose; assay type: ADME, organism-based; conditions: in vivo
Summary of the method: (§3)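 Rats in groups of three got a single oral dose (30 mg/kg) or a single intravenous injection (6 mg/kg). Serial blood samples were taken at 5, 10, 15 and 30 min and at 1, 2, 4, 8, 23 and 24 h post-dose for plasma drug and glucuronide levels. Bioavailability came from oral versus intravenous AUC after dose correction to 30 mg/kg.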

Rattus norvegicus [21] = experiment: Cmax in Sprague-Dawley rat assessed as RM-4848 level in plasma at 6 mg/kg, iv administered as single dose; assay type: ADME, organism-based; set-up: dose 6 mg/kg, route intravenous; conditions: in vivo; summary of the method: as §2
Rattus norvegicus [22] = experiment: Drug metabolism in Sprague-Dawley rat assessed as RM-4848-glucuronide formation at 6.4 mg/kg, iv measured at 0.25 to 1 hrs post dose; assay type: ADME, organism-based; conditions: in vivo
Plasma [23] = experiment: Drug metabolism in Sprague-Dawley rat assessed as RM4848-glucuronide formation in plasma at 30 mg/kg, po measured at 0.25 to 0.5 post dose; assay type: ADME, organism-based; conditions: in vivo; summary of the method: as §2
Rattus norvegicus [24] = experiment: Tmax in Sprague-Dawley rat assessed as RM-4848-glucuronide formation at 6.4 mg/kg, iv; assay type: ADME, organism-based; conditions: in vivo; summary of the method: as §3
Rattus norvegicus [25] = experiment: Elimination half life in Sprague-Dawley rat assessed as RM-4848 level in plasma at 6.2 mg/kg, iv; assay type: ADME, organism-based; conditions: in vivo
Plasma [26] = experiment: Drug metabolism in Sprague-Dawley rat assessed as RM-4848-glucuronide formation in plasma at 30 mg/kg, po administered as single dose; assay type: ADME, organism-based; conditions: in vivo; summary of the method: as §2
Rattus norvegicus [27] = experiment: Tmax in Sprague-Dawley rat assessed as RM4848-glucuronide level in plasma at 30 mg/kg, po administered as single dose; assay type: ADME, organism-based; conditions: in vivo; summary of the method: as §3
Rattus norvegicus [28] = experiment: Tmax in Sprague-Dawley rat assessed as RM-4848 level in plasma at 6.2 mg/kg, iv; assay type: ADME, organism-based; conditions: in vivo; summary of the method: as §3
Plasma [29] = experiment: Drug metabolism in Sprague-Dawley rat assessed as RM-4848-glucuronide formation in plasma at 6.2 mg/kg, iv at 0.083 hrs post dose; assay type: ADME, organism-based; conditions: in vivo
Plasma [30] = experiment: Drug metabolism in Sprague-Dawley rat assessed as RM-4848 formation in plasma at 30 mg/kg, po administered as single dose measured at 0.083 to 4 hrs post dose; assay type: ADME, organism-based; conditions: in vivo; summary of the method: as §2
Rattus norvegicus [31] = experiment: Tmax in Sprague-Dawley rat assessed as RM-4848-glucuronide level in plasma at 6.2 mg/kg, iv; assay type: ADME, organism-based; conditions: in vivo; summary of the method: as §3
Rattus norvegicus [32] = experiment: Elimination half life in Sprague-Dawley rat assessed as RM-4848-glucuronide level at 6.2 mg/kg, iv; assay type: ADME, organism-based; conditions: in vivo

Drug metabolism (Plasma [2]) | Drug metabolism (Canis familiaris) | Cmax (Rattus norvegicus [5]) [ng/mL] | Cmax (Rattus norvegicus [6]) [ng/mL] | beta t1/2 (Rattus norvegicus [7]) [h] | AUCt (Rattus norvegicus [9]) [ng·h/mL] | beta t1/2 (Rattus norvegicus [10]) [h] | AUCt (Rattus norvegicus [13]) [ng·h/mL] | F (Rattus norvegicus [14]) [%] | AUCt (Rattus norvegicus [16]) [ng·h/mL] | Cmax (Rattus norvegicus [18]) [ng/mL] | AUCt (Rattus norvegicus [19]) [ng·h/mL] | Cmax (Rattus norvegicus [21]) [ng/mL] | SMILES | further results
Metabolite_Detected | Metabolite_Detected | – | – | – | – | – | – | – | – | – | – | – | O=C(Nc1ncc([N+](=O)[O-])s1)c1ccccc1O[C@@H]1O[C@H](C(=O)O)[C@@H](O)[C@H](O)[C@H]1O | beta t1/2 (Plasma [1]): 1.5 to 11 h
Metabolite_Detected | Metabolite_Detected | – | – | – | – | – | – | – | – | – | – | – | O=C(Nc1ncc([N+](=O)[O-])s1)c1ccccc1O [TIZOXANIDE] | beta t1/2 (Plasma [3]): 0.7 to 3.7 h; Drug metabolism (Rattus norvegicus [4]): Metabolite_Detected
– | – | 2080 | 17300 | 6.14 | 3480 | 3 | 10040 | 1 | 19400 | 101 | 130 | 9980 | CC(=O)Oc1ccccc1C(=O)Nc1ncc(Cl)s1 | Drug metabolism (Plasma [8]): Metabolite_Detected; beta t1/2 (Rattus norvegicus [11]): 2.5 to 3.2 h; Drug metabolism (Plasma [12]): Metabolite_Detected; beta t1/2 (Rattus norvegicus [15]): 0.67 h; Drug metabolism (Plasma [17]): Metabolite_Detected; Tmax (Rattus norvegicus [20]): 0.25 to 0.5 h; Drug metabolism (Rattus norvegicus [22]): Metabolite_Detected; Drug metabolism (Plasma [23]): Metabolite_Detected; Tmax (Rattus norvegicus [24]): 0.25 to 1 h
– | – | 7290 | 5570 | 3.43 | 631 | 1.4 to 2.6 | 19400 | 23 | 7610 | 622 | 715 | 2650 | CC(C)(C)[C@H](N)C(=O)Oc1ccccc1C(=O)Nc1ncc(Cl)s1.Cl | beta t1/2 (Rattus norvegicus [25]): 0.91 h; Drug metabolism (Plasma [26]): Metabolite_Detected; Tmax (Rattus norvegicus [27]): 0.5 h; Tmax (Rattus norvegicus [28]): 4.98 min; Drug metabolism (Plasma [29]): Metabolite_Detected; Drug metabolism (Plasma [30]): Metabolite_Detected; Tmax (Rattus norvegicus [31]): 0.25 to 0.5 h; beta t1/2 (Rattus norvegicus [32]): 3.15 h
